{"source": "paper PMC7216793", "about": "(Molecular pharmaceutics, 2020)", "key": {"[1]": {"tested_on": "airway resistance induced with methacholine", "details": "airway resistance induced with 25 mg/ml methacholine; cited from earlier work"}, "[2]": {"experiment": "mass spectrometry analysis of pH dependent ratio of closed and open MIDD0301", "format": "physicochemical", "summary_of_the_method": "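Closed form at 50 μM in water was brought to pH 1 with 0.1 M HCl. It was then stepped up to pH 9 with 10% ammonium hydroxide, taking an aliquot at each pH. Aliquots stood 24 h at rt, then final pH was measured. Each was infused directly into the MS without LC or added solvent. Closed:open ratio came from peak heights at 414 and 432 m/z.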"}, "[3]": {"experiment": "shake flask solubility at different pH, UV at 270 nm", "format": "physicochemical", "details": "24 h shake flask", "summary_of_the_method": "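2 mg closed form in 200 μL buffered water was shaken 24 h in a closed vial. It was centrifuged 5 min at 16000 × g and supernatant pH was measured. Three 10 μL aliquots were diluted into 50:50 methanol/25 mM phosphate pH 10 and read at 270 nm. Concentration came from a calibration curve in the same diluent. Three independent measurements per pH.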"}, "[4]": {"experiment": "kinetics of ring opening and closing by 1H-NMR", "format": "physicochemical", "details": "0.1 N DCl in 50:50 D2O:d6-DMSO"}, "[5]": {"details": "earlier work, no reference given; cited from earlier work"}, "[6]": {"details": "oral dosages of 1000 mg/kg; cited from earlier work"}, "[7]": {"experiment": "spectrophotometric pH transition", "format": "physicochemical", "details": "absorbance difference at 252 and 292 nm vs pH", "summary_of_the_method": "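Closed or open form at 50 μM (1% DMSO), in buffers adjusted to 0.1 M ionic strength with KCl: 50 mM phosphoric acid pH 1–2, 50 mM acetate pH 3–5, 50 mM phosphate pH 6–8, 12.5 mM borate pH 9. After 24 h at rt, spectra were read 230–400 nm, DMSO blank subtracted (two experiments, duplicate). Summed absorbance differences at 252/292 nm vs pH were fitted by nonlinear regression.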"}, "[8]": {"details": "28 day dosing of 100 mg/kg; cited from earlier work"}, "[9]": {"experiment": "kinetics of ring opening and closing by UV absorbance at 246 nm", "format": "physicochemical", "details": "UV 246 nm, aqueous 0.1 N HCl", "summary_of_the_method": "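Four replicate wells, each with 5 μL of 1 mM closed form plus 75 μL aqueous acid (0.1 N HCl; final 62.5 μM). A246 read every 30 s for 260 min, with a DMSO-containing buffer blank subtracted. Averaged absorbance-time curves (n = 4) were fitted by first-order kinetics to give k and half-life.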"}, "[10]": {"experiment": "pharmacokinetic study in mice: blood, lung and brain concentrations by LC-MS/MS", "format": "in vivo, Swiss Webster mice", "summary_of_the_method": "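Six-week-old female Swiss Webster mice (SPF) received closed or open form by intragastric gavage at 25 mg/kg in various vehicles (n = 4). At 60 min, heparinised blood was drawn by cardiac puncture and non-perfused brain and lungs were harvested. Samples were extracted in methanol with internal standard. Both forms were quantified by LC-MS/MS (C18; methanol/water, 0.1% formic acid; positive mode).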"}, "[11]": {"experiment": "logD oct/wat at different pH", "format": "physicochemical", "details": "1-octanol/buffered water, 24 h", "summary_of_the_method": "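Shake-flask partition of the closed form. 200 μL of 2.5 mM in 1-octanol was added to 300 μL water-saturated octanol and 500 μL octanol-saturated buffer (pH 1–9). Vials were shaken overnight and left 1 h to separate. Aliquots of each layer were diluted in octanol or buffer and read at 270 nm (isosbestic). Concentrations came from per-phase calibration curves. Run in triplicate.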"}, "[12]": {"tested_on": "asthmatic mice (ovalbumin sensitized and challenged model)", "details": "cited from earlier work"}, "[13]": {"experiment": "acid titration of basic MIDD0301 solution with 1 N HCl", "format": "physicochemical", "details": "50 μM in 0.1 N NaOH, water with 30 % DMSO; nonlinear regression"}, "ASM": {"tested_on": "ASM", "details": "cited from earlier work"}, "[14]": {"details": "mice, 25 mg/kg oral, 60 min, Entry 1: 2.5 % PEG400, 98 % HPMC (2 % in water), pH 6.1"}, "[15]": {"details": "mice, 25 mg/kg oral, 60 min, Entry 2: 40 % propylene glycol, 60 % HPMC (2 % in water), pH 5.9"}, "[16]": {"details": "mice, 25 mg/kg oral, 60 min, Entry 4: 2.5 % PEG400, 98 % HPMC (2 % in PBS, pH 7.4)"}, "[17]": {"details": "mice, 25 mg/kg oral, 60 min, Entry 4: 2.5 % PEG400, 98 % HPMC (2 % in PBS, pH 7.4), listed as Closed MIDD0301, 25 mg/kg"}, "[18]": {"details": "mice, 25 mg/kg oral, 60 min, Entry 4: 2.5 % PEG400, 98 % HPMC (2 % in PBS, pH 7.4), listed as closed MIDD0301, 25 mg/kg"}, "[19]": {"details": "mice, 25 mg/kg oral, 60 min, Entry 5: pretreatment with omeprazole (30 mg/kg), 2.5 % PEG400, 98 % HPMC (2 % in PBS)"}}, "data": [{"compound": "C[C@H]1N=C(c2ccccc2F)c2cc(Br)ccc2-n2cnc(C(=O)O)c21", "note": "[MIDD0301]", "values": [{"measurement": "nebulized dose sufficient to overcome airway resistance", "setting": "[1]", "result": 0.8, "unit": "mg/kg"}, {"measurement": "closed MIDD0301 remaining by MS", "setting": "[2]; 0.1 N HCl, after 24 h", "result": 10, "unit": "%"}, {"measurement": "open MIDD0301 share by MS", "setting": "[2]; pH 6, after 24 h", "result": 17, "unit": "%"}, {"measurement": "open MIDD0301 share by MS", "setting": "[2]; pH 7 and higher, 24 h", "result": 2, "unit": "%"}, {"measurement": "calculated equilibrium pH (equal peak heights of closed and open form)", "setting": "[2]; water, 24 h, MS 414 vs 432 m/z", "result": 4.3}, {"measurement": "pH range in which the equilibrium between open and closed form was observed", "setting": "[2]; water, MS", "result": "4–5"}, {"measurement": "aqueous solubility", "setting": "[3]; neutral pH", "result": "> 3000", "unit": "µg/mL"}, {"measurement": "aqueous solubility", "setting": "[3]; pH 3.9", "result": "< 100", "unit": "µg/mL"}, {"measurement": "kacid, conversion of closed to open MIDD0301", "setting": "[4]; 2.4 mM, pseudo first order", "result": 0.050, "unit": "min⁻¹"}, {"measurement": "half-life of ring opening", "setting": "[4]", "result": 13.7, "unit": "min"}, {"measurement": "oral dosage required to achieve pharmacological effects", "setting": "[5]", "result": 50, "unit": "mg/kg"}, {"measurement": "CNS effects in sensorimotor studies", "setting": "[6]", "result": "no CNS effects"}, {"measurement": "pH of the spectrophotometric transition", "setting": "[7]", "result": 4.34}, {"measurement": "humoral immune response to T-dependent antigen dinitrophenyl-keyhole limpet haemocyanin", "setting": "[8]", "result": "no change"}, {"measurement": "signs of toxicity", "setting": "[8]", "result": "no signs of toxicity"}, {"measurement": "kacid, conversion of closed to open MIDD0301", "setting": "[9]; 62.5 μM", "result": 0.142, "unit": "min⁻¹"}, {"measurement": "half-life in 0.1 N HCl", "setting": "[9]", "result": 4.8, "unit": "min"}, {"measurement": "percentage of open MIDD0301 in comparison to closed MIDD0301", "setting": "[10]; all biological samples, all formulations", "result": "≤ 4", "unit": "%"}, {"measurement": "Concentration of closed MIDD0301, Brain", "setting": "[10]; [14]", "result": "87 ± 27", "unit": "nM"}, {"measurement": "Concentration of open MIDD0301, Blood", "setting": "[10]; [14]", "result": "9 ± 3", "unit": "nM"}, {"measurement": "Concentration of open MIDD0301, Brain", "setting": "[10]; [14]", "result": "3 ± 1", "unit": "nM"}, {"measurement": "Concentration of open MIDD0301, Lung", "setting": "[10]; [14]", "result": "5 ± 2", "unit": "nM"}, {"measurement": "open MIDD0301, % of closed MIDD0301, Blood", "setting": "[10]; [14]", "result": 3, "unit": "%"}, {"measurement": "open MIDD0301, % of closed MIDD0301, Brain", "setting": "[10]; [14]", "result": 2, "unit": "%"}, {"measurement": "open MIDD0301, % of closed MIDD0301, Lung", "setting": "[10]; [14]", "result": 2, "unit": "%"}, {"measurement": "concentration of open MIDD0301 as % of closed MIDD0301, all samples", "setting": "[10]; mice, 25 mg/kg oral, 60 min, Entry 1, blood, lung, brain", "result": "2–3%"}, {"measurement": "Concentration of closed MIDD0301, Brain", "setting": "[10]; [15]", "result": "104 ± 42", "unit": "nM"}, {"measurement": "Concentration of open MIDD0301, Blood", "setting": "[10]; [15]", "result": "6 ± 2", "unit": "nM"}, {"measurement": "Concentration of open MIDD0301, Brain", "setting": "[10]; [15]", "result": "3 ± 1", "unit": "nM"}, {"measurement": "Concentration of open MIDD0301, Lung", "setting": "[10]; [15]", "result": "9 ± 2", "unit": "nM"}, {"measurement": "open MIDD0301, % of closed MIDD0301, Blood", "setting": "[10]; [15]", "result": 3, "unit": "%"}, {"measurement": "open MIDD0301, % of closed MIDD0301, Brain", "setting": "[10]; [15]", "result": 3, "unit": "%"}, {"measurement": "open MIDD0301, % of closed MIDD0301, Lung", "setting": "[10]; [15]", "result": 2, "unit": "%"}, {"measurement": "Concentration of closed MIDD0301, Brain", "setting": "[10]; [16]", "result": "130 ± 24", "unit": "nM"}, {"measurement": "Concentration of open MIDD0301, Blood", "setting": "[10]; [16]", "result": "18 ± 14", "unit": "nM"}, {"measurement": "Concentration of open MIDD0301, Brain", "setting": "[10]; [16]", "result": "4 ± 3", "unit": "nM"}, {"measurement": "Concentration of open MIDD0301, Lung", "setting": "[10]; [16]", "result": "28 ± 19", "unit": "nM"}, {"measurement": "open MIDD0301, % of closed MIDD0301, Blood", "setting": "[10]; [16]", "result": 4, "unit": "%"}, {"measurement": "open MIDD0301, % of closed MIDD0301, Brain", "setting": "[10]; [16]", "result": 3, "unit": "%"}, {"measurement": "open MIDD0301, % of closed MIDD0301, Lung", "setting": "[10]; [16]", "result": 2, "unit": "%"}, {"measurement": "Concentration of closed MIDD0301, Blood", "setting": "[10]; [17]", "result": "413 ± 116", "unit": "nM"}, {"measurement": "Concentration of closed MIDD0301, Lung", "setting": "[10]; [17]", "result": "1745 ± 1121", "unit": "nM"}, {"measurement": "Concentration of closed MIDD0301, Blood", "setting": "[10]; [18]", "result": 413, "unit": "nM"}, {"measurement": "Concentration of closed MIDD0301, Lung", "setting": "[10]; [18]", "result": 2046, "unit": "nM"}, {"measurement": "Concentration of closed MIDD0301, Blood", "setting": "[10]; [19]", "result": "516 ± 180", "unit": "nM"}, {"measurement": "Concentration of closed MIDD0301, Brain", "setting": "[10]; [19]", "result": "159 ± 33", "unit": "nM"}, {"measurement": "Concentration of closed MIDD0301, Lung", "setting": "[10]; [19]", "result": "2046 ± 1155", "unit": "nM"}, {"measurement": "Concentration of open MIDD0301, Blood", "setting": "[10]; [19]", "result": "20 ± 8", "unit": "nM"}, {"measurement": "Concentration of open MIDD0301, Brain", "setting": "[10]; [19]", "result": "4 ± 2", "unit": "nM"}, {"measurement": "Concentration of open MIDD0301, Lung", "setting": "[10]; [19]", "result": "32 ± 21", "unit": "nM"}, {"measurement": "open MIDD0301, % of closed MIDD0301, Blood", "setting": "[10]; [19]", "result": 4, "unit": "%"}, {"measurement": "open MIDD0301, % of closed MIDD0301, Brain", "setting": "[10]; [19]", "result": 3, "unit": "%"}, {"measurement": "open MIDD0301, % of closed MIDD0301, Lung", "setting": "[10]; [19]", "result": 2, "unit": "%"}, {"measurement": "MIDD0301 in non-perfused brain as % of lung concentration", "setting": "[10]; mice, oral, under these specific conditions (Conclusions)", "result": "less than 10%"}, {"measurement": "pH range of highest concentration in 1-octanol", "setting": "[11]", "result": "2–5"}, {"measurement": "IL-17A, IL-4 and TNFα in the lungs", "setting": "[12]; asthmatic mice", "result": "reduction"}, {"measurement": "airway hyperresponsiveness to methacholine challenge", "setting": "[12]; oral 100 mg/kg", "result": "reduced airway hyperresponsiveness"}, {"measurement": "eosinophil, CD4+ T cell and macrophage numbers in the lungs", "setting": "[12]; oral 100 mg/kg", "result": "reduced"}, {"measurement": "pH of inflection, acid titration", "setting": "[13]", "result": 4.69}]}, {"compound": "CC(C)c1cccc(C(C)C)c1O", "note": "[propofol]", "values": [{"measurement": "effect on airway smooth muscle", "setting": "ASM", "result": "relaxed ASM"}]}]}
